Assay results: PubChem BioAssay AID652250 (Vanderbilt Specialized Chemistry Center, 2013)
Calls of active or inactive are those of the source.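 How the source made its calls: active means compounds leaving under half of the peptide-driven platelet calcium rise; inactive means the rest.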

Target: Proteinase-activated receptor 4 (Homo sapiens) (UniProt Q96RI0)
Assay: PAR4 antagonists in human platelets, cell-based, single concentration, washed platelets, Fluo4 calcium (AID 652250)
Settings: PAR4-AP calcium Fluo4 fluorescence, at 10 µM
Outline: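 Test system: Fluo4-AM-loaded washed human platelets | Input: 10^8 platelets/mL | Signal: Fluorescence at 480/540 nm, 1 s intervals | Controls: PAR4-AP-stimulated DMSO control (100%) | Replication: Triplicate wells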

Sequence of Proteinase-activated receptor 4 (Homo sapiens) (Q96RI0 whole entry, looked up): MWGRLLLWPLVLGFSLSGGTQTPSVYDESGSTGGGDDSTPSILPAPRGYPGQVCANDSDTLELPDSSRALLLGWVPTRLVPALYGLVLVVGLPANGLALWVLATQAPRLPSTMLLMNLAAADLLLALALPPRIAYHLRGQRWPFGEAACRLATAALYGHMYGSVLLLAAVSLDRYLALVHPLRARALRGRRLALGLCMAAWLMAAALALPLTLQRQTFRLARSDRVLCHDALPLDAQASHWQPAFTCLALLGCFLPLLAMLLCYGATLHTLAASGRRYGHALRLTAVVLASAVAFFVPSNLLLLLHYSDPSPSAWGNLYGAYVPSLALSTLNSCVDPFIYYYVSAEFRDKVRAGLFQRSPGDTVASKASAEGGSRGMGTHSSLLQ

% of max PAR4-AP calcium response: inactive
SMILES: c1ccc(CN2CCN(c3ncnc4c3c(-c3ccccc3)cn4-c3ccccc3)CC2)cc1
